According to ChEMBL document CHEMBL1122415, “Folate antagonists. 20. Synthesis and antitumor and antimalarial properties of trimetrexate and related 6-[(phenylamino)methyl]-2,4-quinazolinediamines” (1983):
“And” between values parts separate entries of the source, which are not always exact repeats. Identical values can stand only once.

Experiments:
Plasmodium berghei [1] = experiment: Antimalarial effect against trophozoite-induced Plasmodium berghei in mice (Mus musculus) at 40 mg/kg subcutaneous dose; assay type: functional
Plasmodium berghei [2] = experiment: Antimalarial effect against trophozoite-induced Plasmodium berghei in mice (Mus musculus) after subcutaneous dose of 10 mg/kg; assay type: functional
Mus musculus [3] = experiment: Antimalarial effect against trophozoite-induced Plasmodium berghei in mice (Mus musculus) after subcutaneous administration dose of 640 mg/kg; assay type: functional
Plasmodium berghei [4] = experiment: Antimalarial effect against trophozoite-induced Plasmodium berghei in mice (Mus musculus) at 320 mg/kg subcutaneous dose; assay type: functional
Plasmodium berghei [5] = experiment: Antimalarial effect against trophozoite-induced Plasmodium berghei in mice (Mus musculus) at 20 mg/kg subcutaneous dose; assay type: functional
Plasmodium berghei [6] = experiment: Antimalarial effect against trophozoite-induced Plasmodium berghei in mice (Mus musculus) after subcutaneous dose of 160 mg/kg; assay type: functional
L1210 = experiment: Molar concentration required to reduce the number of L1210 cells by 50% after incubation for 2 days; assay type: functional, Mus musculus; details: read-out: ID50 (the source's name)
Outline: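 L1210 leukemia cells in tissue culture exposed to drug for 2 days. ID50 is the molar concentration that reduces L1210 cell number by 50%. Mithramycin is the reference drug.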

Mus musculus [7] = organism: Mus musculus; experiment: Daily dose required for 90% parasitaemia in trophozoite induced Plasmodium berghei in 21 mice; assay type: functional
Outline: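 Oral suppressive test in mice against a normal drug-sensitive P. berghei strain. Drug given continuously in the diet for six consecutive days, with doses as free base equivalent. SD90 is the daily dose (mg/kg) giving 90% suppression of parasitemia versus control mice, estimated graphically on semilog paper.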

Mus musculus [8] = experiment: Antimalarial effect against trophozoite-induced Plasmodium berghei in mice (Mus musculus) after subcutaneous administration dose of 40 mg/kg; 1 survived after 60 days of postinfection; assay type: functional
Plasmodium berghei [9] = experiment: Antimalarial effect against trophozoite-induced Plasmodium berghei in mice (Mus musculus) at 5 mg/kg subcutaneous dose; assay type: functional
Mus musculus [10] = experiment: Antimalarial effect against trophozoite-induced Plasmodium berghei in mice (Mus musculus) after subcutaneous administration dose of 2.5 mg/kg; assay type: functional
Mus musculus [11] = experiment: Antimalarial effect against trophozoite-induced Plasmodium berghei in mice (Mus musculus) after subcutaneous administration dose of 40 mg/kg; 2 survived after 60 days of postinfection; assay type: functional
Plasmodium berghei [12] = experiment: Change in mean survival time of Trophozoite-induced Plasmodium berghei infected mice (Mus musculus) after 160 mg/kg subcutaneous dose; 60 days survival; assay type: functional
Plasmodium berghei [13] = experiment: Antimalarial effect against trophozoite-induced Plasmodium berghei in mice (Mus musculus) at 80 mg/kg subcutaneous dose; assay type: functional
Mus musculus [14] = experiment: Antimalarial effect against trophozoite-induced Plasmodium berghei in mice (Mus musculus) after subcutaneous administration dose of 320 mg/kg; 3 survived after 60 days of postinfection; assay type: functional
Mus musculus [15] = experiment: Antimalarial effect against trophozoite-induced Plasmodium berghei in mice (Mus musculus) after subcutaneous administration dose of 320 mg/kg; 1 survived after 60 days of post infection
Mus musculus [16] = experiment: Antimalarial effect against trophozoite-induced Plasmodium berghei in mice (Mus musculus) after subcutaneous administration dose of 1.25 mg/kg; assay type: functional
Mus musculus [17] = experiment: Antimalarial effect against trophozoite-induced Plasmodium berghei in mice (Mus musculus) after subcutaneous administration dose of 20 mg/kg; 2 survived after 60 days of postinfection; assay type: functional
Mus musculus [18] = experiment: Antimalarial effect against trophozoite-induced Plasmodium berghei in mice (Mus musculus) after subcutaneous administration dose of 160 mg/kg; 3 survived after 60 days of postinfection; assay type: functional
Mus musculus [19] = experiment: Antimalarial effect against trophozoite-induced Plasmodium berghei in mice (Mus musculus) after subcutaneous administration dose of 40 mg/kg; 3 survived after 60 days of post infection; assay type: functional
Mus musculus [20] = experiment: Antimalarial effect against trophozoite-induced Plasmodium berghei in mice (Mus musculus) after subcutaneous administration dose of 80 mg/kg; 1 survived after 60 days of postinfection; assay type: functional; details: 80 mg/kg

Nc1nc(N)c2cc(CN(C=O)c3ccc(Cl)c(C(F)(F)F)c3)ccc2n1
Delta MST (Plasmodium berghei [1]; 40 mg/kg): 1.5 days and 1.7 days | Delta MST (Plasmodium berghei [2]): 0.3 days | Delta MST (Mus musculus [3]): 9.9 days | Delta MST (Plasmodium berghei [4]; 320 mg/kg): 12.5 days and 12.3 days | Delta MST (Plasmodium berghei [5]): 0.3 days | Delta MST (Plasmodium berghei [6]; 160 mg/kg): 7.5 days and 6.3 days

CC(=O)O.COc1cc(NCc2ccc3nc(N)nc(N)c3c2)cc(OC)c1OC.O
Delta MST (Plasmodium berghei [1]; 40 mg/kg): 0.7 days and 0.3 days | IC50 (L1210; Mus musculus, L1210, 48 h): 57 nM | IC50 (L1210): 87 nM | Delta MST (Plasmodium berghei [2]): 0.3 days | Delta MST (Plasmodium berghei [4]): 7.9 days | SD90 (Mus musculus [7]): 62 mg/kg/day | Delta MST (Plasmodium berghei [5]): 0.7 days | Delta MST (Plasmodium berghei [6]; 160 mg/kg): 4.9 days and 4.5 days

CCc1nc(N)nc(N)c1-c1ccc(Cl)cc1 [PYRIMETHAMINE]
Delta MST (Mus musculus [8]): 7.7 days and 6.1 days | Delta MST (Plasmodium berghei [2]): 5.3 days | Delta MST (Plasmodium berghei [9]): 3.1 days | Delta MST (Mus musculus [10]): 4.7 days

CC(=O)O.Nc1nc(N)c2cc(CNc3ccc4cc(Cl)ccc4c3)ccc2n1.O.O
IC50 (L1210; Mus musculus, L1210, 48 h): 140 nM | IC50 (L1210): 260 nM | Delta MST (Plasmodium berghei [2]): 3.3 days | Delta MST (Plasmodium berghei [5]; 20 mg/kg): 8.3 days and 8.5 days | Delta MST (Mus musculus [11]): 20.6 days and 20.7 days

CC(=O)O.Nc1nc(N)c2cc(CNc3ccc(Cl)c(C(F)(F)F)c3)ccc2n1.O.O
Delta MST (Plasmodium berghei [1]; 40 mg/kg): 10.5 days and 4.9 days | Delta MST (Plasmodium berghei [2]; 10 mg/kg): 4.9 days and 2.7 days | Delta MST (Plasmodium berghei [12]): 23.9 days | Delta MST (Plasmodium berghei [13]; 80 mg/kg): 27.2 days and 10.3 days | Delta MST (Plasmodium berghei [4]): 29.9 days | Delta MST (Plasmodium berghei [5]): 5.1 days

CC(=O)O.Nc1nc(N)c2cc(CNc3ccccc3Cl)ccc2n1.O
Delta MST (Plasmodium berghei [1]; 40 mg/kg): 3.1 days and 1.3 days | IC50 (L1210; Mus musculus, L1210, 48 h): 93 nM | IC50 (L1210): 68 nM | Delta MST (Mus musculus [14]): 8.4 days | Delta MST (Plasmodium berghei [2]): 0.7 days | Delta MST (Mus musculus [15]): 7.9 days | Delta MST (Plasmodium berghei [9]): 0.7 days | Delta MST (Plasmodium berghei [13]): 7.7 days | Delta MST (Plasmodium berghei [4]; 320 mg/kg): 9.9 days and 8.4 days | SD90 (Mus musculus [7]): 8 mg/kg/day

CC(=O)O.Cc1c(CNc2ccc(Cl)cc2)ccc2nc(N)nc(N)c12
IC50 (L1210; Mus musculus, L1210, 48 h): 1.9 nM | Delta MST (Plasmodium berghei [2]; 10 mg/kg): 19.8 days and 25.9 days and 8.8 days | Delta MST (Plasmodium berghei [9]): 8.7 days | SD90 (Mus musculus [7]): 0.088 mg/kg/day | Delta MST (Plasmodium berghei [5]): 20.9 days | Delta MST (Mus musculus [10]): 0.7 days

CC(=O)O.Nc1nc(N)c2cc(CNc3ccc(Cl)c4ccccc34)ccc2n1.O
IC50 (L1210; Mus musculus, L1210, 48 h): 22 nM | IC50 (L1210): 13 nM | Delta MST (Plasmodium berghei [2]; 10 mg/kg): 10.3 days and 10.5 days and 10.7 days | Delta MST (Mus musculus [16]): 1.7 days | Delta MST (Plasmodium berghei [9]): 9.9 days | Delta MST (Mus musculus [10]): 5.5 days | Delta MST (Mus musculus [17]; 20 mg/kg): 11.9 days and 12.6 days and 12.9 days

Nc1nc(N)c2cc(NCc3ccc(Cl)c(Cl)c3)ccc2n1
Delta MST (Plasmodium berghei [1]; 40 mg/kg): 7.1 days and 2.7 days | Delta MST (Plasmodium berghei [13]; 80 mg/kg): 13.1 days and 7.3 days | SD90 (Mus musculus [7]): 8.5 mg/kg/day | Delta MST (Plasmodium berghei [6]): 9.9 days | Delta MST (Mus musculus [18]): 9.9 days

CC(=O)N(Cc1ccc2nc(N)nc(N)c2c1)c1ccc(Cl)c(Cl)c1
Delta MST (Plasmodium berghei [1]): 3.7 days | IC50 (L1210; Mus musculus, L1210, 48 h): 300 nM | IC50 (L1210): 190 nM | Delta MST (Plasmodium berghei [2]): 0.9 days | Delta MST (Plasmodium berghei [13]; 80 mg/kg): 8.3 days and 3.7 days and 4.1 days | SD90 (Mus musculus [7]): >15.1 mg/kg/day | Delta MST (Plasmodium berghei [5]): 1.3 days

Nc1nc(N)c2c(Cl)c(CN(C=O)c3ccc(Cl)c(Cl)c3)ccc2n1
Delta MST (Plasmodium berghei [1]): 21.9 days | Delta MST (Plasmodium berghei [2]): 7.9 days | Delta MST (Mus musculus [19]): 23.9 days | Delta MST (Plasmodium berghei [13]): 24.4 days | Delta MST (Plasmodium berghei [5]; 20 mg/kg): 21.9 days and 21.6 days | Delta MST (Mus musculus [10]; 2.5 mg/kg): 4.1 days and 3.1 days

Nc1nc(N)c2cc(CN(N=O)c3ccc(Cl)c(C(F)(F)F)c3)ccc2n1
Delta MST (Plasmodium berghei [1]; 40 mg/kg): 10.9 days and 11.1 days | Delta MST (Plasmodium berghei [2]): 1.3 days | Delta MST (Plasmodium berghei [5]; 20 mg/kg): 5.1 days and 5.3 days | Delta MST (Mus musculus [20]): 14.9 days and 15.2 days

Nc1nc(N)c2cc(N(Cc3ccc(Cl)c(Cl)c3)N=O)ccc2n1
Delta MST (Plasmodium berghei [2]; 10 mg/kg): 7.5 days and 9.9 days | Delta MST (Plasmodium berghei [9]): 2.9 days | Delta MST (Mus musculus [17]): 20.9 days
